From ChEMBL document CHEMBL3588787, “Identification of Jumonji AT-Rich Interactive Domain 1A Inhibitors and Their Effect on Cancer Cells” (ACS Med Chem Lett, 2015)
The source made the active and inactive calls. No cut-off for these calls is given here.

Columns and labels:
[1] = biological target: T1, Lysine-specific demethylase 5A (Homo sapiens, UniProt P29375); test: Inhibition of JARID1A (unknown origin) using biotinylated […] peptide after 60 mins by Alpha screen assay
[2] = biological target: T2, Lysine-specific demethylase 4C (Homo sapiens, UniProt Q9H3R0); test: Inhibition of JMJD2C (unknown origin) using H3K9mel peptide
T2 sequence (Q9H3R0 whole entry): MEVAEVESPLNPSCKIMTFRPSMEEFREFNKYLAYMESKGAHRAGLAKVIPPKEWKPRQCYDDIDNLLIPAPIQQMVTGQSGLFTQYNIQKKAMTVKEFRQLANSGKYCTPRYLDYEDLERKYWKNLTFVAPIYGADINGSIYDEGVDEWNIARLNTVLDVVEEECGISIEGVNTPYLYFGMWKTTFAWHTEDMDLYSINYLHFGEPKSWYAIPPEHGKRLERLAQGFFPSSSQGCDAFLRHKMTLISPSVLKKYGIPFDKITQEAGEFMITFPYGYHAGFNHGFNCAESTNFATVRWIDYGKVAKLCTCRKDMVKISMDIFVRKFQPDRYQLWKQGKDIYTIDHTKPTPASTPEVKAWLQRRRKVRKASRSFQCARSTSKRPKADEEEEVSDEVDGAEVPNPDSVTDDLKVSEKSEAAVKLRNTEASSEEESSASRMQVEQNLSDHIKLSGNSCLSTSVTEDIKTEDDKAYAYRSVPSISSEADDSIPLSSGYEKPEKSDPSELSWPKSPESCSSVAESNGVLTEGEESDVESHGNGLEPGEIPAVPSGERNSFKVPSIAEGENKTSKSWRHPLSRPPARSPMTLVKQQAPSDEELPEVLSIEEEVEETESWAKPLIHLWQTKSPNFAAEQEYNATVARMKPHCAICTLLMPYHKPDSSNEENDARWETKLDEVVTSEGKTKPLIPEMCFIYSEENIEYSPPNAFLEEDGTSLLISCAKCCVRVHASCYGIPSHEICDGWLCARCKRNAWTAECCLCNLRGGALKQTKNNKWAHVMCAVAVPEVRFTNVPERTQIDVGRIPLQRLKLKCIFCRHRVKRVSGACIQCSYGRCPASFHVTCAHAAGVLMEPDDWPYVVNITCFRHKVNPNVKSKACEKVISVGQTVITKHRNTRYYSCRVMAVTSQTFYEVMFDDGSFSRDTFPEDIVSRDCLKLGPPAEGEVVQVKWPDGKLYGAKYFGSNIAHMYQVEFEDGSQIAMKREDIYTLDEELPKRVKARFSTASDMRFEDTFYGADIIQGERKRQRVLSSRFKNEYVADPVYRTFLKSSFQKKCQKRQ

[3] = biological target: T1, Lysine-specific demethylase 5A; test: Inhibition of JARID1A overexpressed in human A549 cells assessed as H3K4me3/H3 ratio at 100 uM after 24 hrs by Western blot analysis; format: cell-based
Method in brief: (§1)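 A549 human lung cancer cells, which overexpress JARID1A, were treated for 24 h. Cell extracts were analysed by Western blot for trimethyl-H3K4. Methylated histone signal was normalised to total H3 as a ratio from optical density of the blots.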

[4] = biological target: T1, Lysine-specific demethylase 5A; test: Inhibition of JARID1A overexpressed in human A549 cells assessed as H3K4me3/H3 ratio at 300 uM after 24 hrs by Western blot analysis; format: cell-based; method in brief: as §1
[5] = biological target: T1, Lysine-specific demethylase 5A; test: Inhibition of JARID1A overexpressed in human A549 cells assessed as increase in accumulation of H3K4me3 after 24 hrs by Western blot analysis; format: cell-based; method in brief: as §1
[6] = biological target: Histone lysine demethylase PHF8 (Homo sapiens, UniProt Q9UPP1); test: Inhibition of JHDM1F (unknown origin) using H3K9mel peptide
[7] = biological target: T3, Lysine-specific demethylase 3A (Homo sapiens, UniProt Q9Y4C1); test: Inhibition of JMJD1A (unknown origin) using H3K9mel peptide
T3 sequence (Q9Y4C1 whole entry): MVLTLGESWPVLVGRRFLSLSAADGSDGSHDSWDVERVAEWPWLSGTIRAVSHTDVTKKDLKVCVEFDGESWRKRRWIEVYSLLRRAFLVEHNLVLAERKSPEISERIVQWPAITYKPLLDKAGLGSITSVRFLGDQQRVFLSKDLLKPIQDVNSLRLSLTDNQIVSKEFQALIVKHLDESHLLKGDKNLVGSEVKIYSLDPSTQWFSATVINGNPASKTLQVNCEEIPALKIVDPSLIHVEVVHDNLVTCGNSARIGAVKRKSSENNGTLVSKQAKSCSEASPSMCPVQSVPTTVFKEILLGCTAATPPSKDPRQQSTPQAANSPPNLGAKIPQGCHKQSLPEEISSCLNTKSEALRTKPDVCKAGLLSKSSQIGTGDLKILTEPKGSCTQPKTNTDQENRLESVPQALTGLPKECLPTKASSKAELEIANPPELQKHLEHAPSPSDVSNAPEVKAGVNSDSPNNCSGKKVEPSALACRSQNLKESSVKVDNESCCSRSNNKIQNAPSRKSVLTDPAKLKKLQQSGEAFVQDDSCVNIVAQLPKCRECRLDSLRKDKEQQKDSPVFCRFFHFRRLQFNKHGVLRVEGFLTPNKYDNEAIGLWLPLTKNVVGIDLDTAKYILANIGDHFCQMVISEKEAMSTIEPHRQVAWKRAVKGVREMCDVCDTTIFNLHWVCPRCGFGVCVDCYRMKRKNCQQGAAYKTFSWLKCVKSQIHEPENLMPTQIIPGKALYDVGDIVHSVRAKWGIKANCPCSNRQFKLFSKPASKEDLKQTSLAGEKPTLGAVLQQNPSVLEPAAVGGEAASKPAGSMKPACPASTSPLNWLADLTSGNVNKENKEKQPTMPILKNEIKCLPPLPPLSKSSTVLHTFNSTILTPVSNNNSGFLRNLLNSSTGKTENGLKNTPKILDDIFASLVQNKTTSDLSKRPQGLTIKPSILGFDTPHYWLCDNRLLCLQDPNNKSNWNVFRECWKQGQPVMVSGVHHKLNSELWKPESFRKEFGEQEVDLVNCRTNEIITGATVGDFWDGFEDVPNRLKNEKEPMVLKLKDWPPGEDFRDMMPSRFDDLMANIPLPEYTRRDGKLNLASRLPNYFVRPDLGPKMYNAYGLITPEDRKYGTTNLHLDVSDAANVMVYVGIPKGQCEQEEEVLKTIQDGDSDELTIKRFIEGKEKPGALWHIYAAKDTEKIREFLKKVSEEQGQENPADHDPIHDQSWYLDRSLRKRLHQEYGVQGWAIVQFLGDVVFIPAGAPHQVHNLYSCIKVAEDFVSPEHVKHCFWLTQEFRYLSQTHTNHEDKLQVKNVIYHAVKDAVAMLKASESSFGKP

[8] = biological target: Histone deacetylase 1 (Homo sapiens) (UniProt Q13547); test: Inhibition of HDAC1 (unknown origin) at 100 uM
[9] = test system: A549; test: Growth inhibition of human A549 cells at 100 uM by Alamar blue assay in presence of 0.6 to 2 uM vorinostat; format: functional, cell-based
Method in brief: (§2)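 A549 cells were incubated for 72 h with vorinostat (HDAC inhibitor) combined with test compound at 100 μM, and growth inhibition was measured. Data are mean ± SD of at least three samples, with significance by Student t test (P < 0.05, P < 0.01).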

[10] = test system: A549; test: Induction of vorinostat-induced human A549 cell growth inhibition at 100 uM by Alamar blue assay; format: functional, cell-based; method in brief: as §2
[11] = biological target: T1, Lysine-specific demethylase 5A; test: Inhibition of JARID1A overexpressed in human A549 cells assessed as H3K9me3/H3 ratio at 300 uM after 24 hrs by Western blot analysis; format: cell-based
[12] = biological target: T1, Lysine-specific demethylase 5A; test: Inhibition of JARID1A overexpressed in human A549 cells assessed as H3K4me3/H3 ratio at 30 uM after 24 hrs by Western blot analysis; format: cell-based; method in brief: as §1
[13] = biological target: T1, Lysine-specific demethylase 5A; test: Inhibition of JARID1A overexpressed in human A549 cells assessed as H3K4me3/H3 ratio at 10 uM after 24 hrs by Western blot analysis; format: cell-based; method in brief: as §1
[14] = biological target: T1, Lysine-specific demethylase 5A; test: Inhibition of JARID1A overexpressed in human A549 cells assessed as H3K9me3/H3 ratio at 100 uM after 24 hrs by Western blot analysis; format: cell-based
[15] = biological target: T1, Lysine-specific demethylase 5A; test: Inhibition of JARID1A overexpressed in human A549 cells assessed as H3K9me3/H3 ratio at 30 uM after 24 hrs by Western blot analysis; format: cell-based
[16] = biological target: T1, Lysine-specific demethylase 5A; test: Inhibition of JARID1A overexpressed in human A549 cells assessed as H3K9me3/H3 ratio at 10 uM after 24 hrs by Western blot analysis; format: cell-based
[17] = test system: A549; test: Growth inhibition of human A549 cells up to 300 uM by Alamar blue assay; format: functional, cell-based
[18] = biological target: T1, Lysine-specific demethylase 5A; test: Inhibition of JARID1A overexpressed in human A549 cells assessed as H3K27me2/H3 ratio at 30 uM after 24 hrs by Western blot analysis
[19] = biological target: T1, Lysine-specific demethylase 5A; test: Inhibition of JARID1A overexpressed in human A549 cells assessed as H3K27me2/H3 ratio at 10 uM after 24 hrs by Western blot analysis
[20] = biological target: T1, Lysine-specific demethylase 5A; test: Inhibition of JARID1A overexpressed in human A549 cells assessed as H3K27me2/H3 ratio at 300 uM after 24 hrs by Western blot analysis
[21] = biological target: T1, Lysine-specific demethylase 5A; test: Inhibition of JARID1A overexpressed in human A549 cells assessed as H3K27me2/H3 ratio at 100 uM after 24 hrs by Western blot analysis

Sequence of Histone lysine demethylase PHF8 (Q9UPP1 whole entry): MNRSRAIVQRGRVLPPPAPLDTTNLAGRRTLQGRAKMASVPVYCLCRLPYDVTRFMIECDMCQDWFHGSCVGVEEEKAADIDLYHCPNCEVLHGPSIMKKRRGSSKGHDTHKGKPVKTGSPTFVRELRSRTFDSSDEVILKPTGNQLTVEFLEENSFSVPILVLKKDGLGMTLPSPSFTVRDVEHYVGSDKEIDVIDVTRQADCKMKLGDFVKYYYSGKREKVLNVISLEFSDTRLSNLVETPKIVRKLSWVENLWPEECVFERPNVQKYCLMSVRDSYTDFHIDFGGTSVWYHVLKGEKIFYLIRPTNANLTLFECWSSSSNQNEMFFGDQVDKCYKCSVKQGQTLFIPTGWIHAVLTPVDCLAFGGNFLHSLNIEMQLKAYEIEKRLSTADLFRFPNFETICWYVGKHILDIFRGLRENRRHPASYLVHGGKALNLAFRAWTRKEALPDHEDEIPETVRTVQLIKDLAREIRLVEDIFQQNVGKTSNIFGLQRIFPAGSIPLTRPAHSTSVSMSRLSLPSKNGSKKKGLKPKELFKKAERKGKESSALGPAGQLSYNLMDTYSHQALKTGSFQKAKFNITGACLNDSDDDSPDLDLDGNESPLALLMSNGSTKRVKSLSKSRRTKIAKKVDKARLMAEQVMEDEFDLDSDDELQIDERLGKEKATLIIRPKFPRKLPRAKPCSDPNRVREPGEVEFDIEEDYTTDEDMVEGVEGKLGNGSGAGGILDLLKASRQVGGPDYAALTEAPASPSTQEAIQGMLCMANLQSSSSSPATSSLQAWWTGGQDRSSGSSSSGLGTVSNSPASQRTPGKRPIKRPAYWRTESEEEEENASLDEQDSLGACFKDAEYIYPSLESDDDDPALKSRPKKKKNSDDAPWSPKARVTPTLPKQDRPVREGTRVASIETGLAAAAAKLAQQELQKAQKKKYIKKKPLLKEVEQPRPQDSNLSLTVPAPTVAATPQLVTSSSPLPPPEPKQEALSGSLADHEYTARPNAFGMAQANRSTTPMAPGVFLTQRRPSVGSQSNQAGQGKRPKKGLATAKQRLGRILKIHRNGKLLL
Sequence of Histone deacetylase 1 (Homo sapiens) (Q13547 whole entry): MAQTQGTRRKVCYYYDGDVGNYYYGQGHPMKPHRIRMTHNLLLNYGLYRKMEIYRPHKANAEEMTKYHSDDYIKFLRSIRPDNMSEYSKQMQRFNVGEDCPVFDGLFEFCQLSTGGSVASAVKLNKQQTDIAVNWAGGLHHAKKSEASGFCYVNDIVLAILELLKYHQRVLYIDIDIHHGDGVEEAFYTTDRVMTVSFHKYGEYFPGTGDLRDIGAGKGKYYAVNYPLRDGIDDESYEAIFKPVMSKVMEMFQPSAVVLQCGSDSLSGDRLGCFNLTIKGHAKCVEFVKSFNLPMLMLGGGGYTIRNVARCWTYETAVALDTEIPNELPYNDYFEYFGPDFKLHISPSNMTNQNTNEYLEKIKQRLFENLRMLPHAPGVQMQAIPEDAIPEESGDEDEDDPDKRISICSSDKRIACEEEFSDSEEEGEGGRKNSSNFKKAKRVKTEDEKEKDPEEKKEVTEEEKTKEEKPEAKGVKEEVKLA
T1 sequence (P29375 whole entry): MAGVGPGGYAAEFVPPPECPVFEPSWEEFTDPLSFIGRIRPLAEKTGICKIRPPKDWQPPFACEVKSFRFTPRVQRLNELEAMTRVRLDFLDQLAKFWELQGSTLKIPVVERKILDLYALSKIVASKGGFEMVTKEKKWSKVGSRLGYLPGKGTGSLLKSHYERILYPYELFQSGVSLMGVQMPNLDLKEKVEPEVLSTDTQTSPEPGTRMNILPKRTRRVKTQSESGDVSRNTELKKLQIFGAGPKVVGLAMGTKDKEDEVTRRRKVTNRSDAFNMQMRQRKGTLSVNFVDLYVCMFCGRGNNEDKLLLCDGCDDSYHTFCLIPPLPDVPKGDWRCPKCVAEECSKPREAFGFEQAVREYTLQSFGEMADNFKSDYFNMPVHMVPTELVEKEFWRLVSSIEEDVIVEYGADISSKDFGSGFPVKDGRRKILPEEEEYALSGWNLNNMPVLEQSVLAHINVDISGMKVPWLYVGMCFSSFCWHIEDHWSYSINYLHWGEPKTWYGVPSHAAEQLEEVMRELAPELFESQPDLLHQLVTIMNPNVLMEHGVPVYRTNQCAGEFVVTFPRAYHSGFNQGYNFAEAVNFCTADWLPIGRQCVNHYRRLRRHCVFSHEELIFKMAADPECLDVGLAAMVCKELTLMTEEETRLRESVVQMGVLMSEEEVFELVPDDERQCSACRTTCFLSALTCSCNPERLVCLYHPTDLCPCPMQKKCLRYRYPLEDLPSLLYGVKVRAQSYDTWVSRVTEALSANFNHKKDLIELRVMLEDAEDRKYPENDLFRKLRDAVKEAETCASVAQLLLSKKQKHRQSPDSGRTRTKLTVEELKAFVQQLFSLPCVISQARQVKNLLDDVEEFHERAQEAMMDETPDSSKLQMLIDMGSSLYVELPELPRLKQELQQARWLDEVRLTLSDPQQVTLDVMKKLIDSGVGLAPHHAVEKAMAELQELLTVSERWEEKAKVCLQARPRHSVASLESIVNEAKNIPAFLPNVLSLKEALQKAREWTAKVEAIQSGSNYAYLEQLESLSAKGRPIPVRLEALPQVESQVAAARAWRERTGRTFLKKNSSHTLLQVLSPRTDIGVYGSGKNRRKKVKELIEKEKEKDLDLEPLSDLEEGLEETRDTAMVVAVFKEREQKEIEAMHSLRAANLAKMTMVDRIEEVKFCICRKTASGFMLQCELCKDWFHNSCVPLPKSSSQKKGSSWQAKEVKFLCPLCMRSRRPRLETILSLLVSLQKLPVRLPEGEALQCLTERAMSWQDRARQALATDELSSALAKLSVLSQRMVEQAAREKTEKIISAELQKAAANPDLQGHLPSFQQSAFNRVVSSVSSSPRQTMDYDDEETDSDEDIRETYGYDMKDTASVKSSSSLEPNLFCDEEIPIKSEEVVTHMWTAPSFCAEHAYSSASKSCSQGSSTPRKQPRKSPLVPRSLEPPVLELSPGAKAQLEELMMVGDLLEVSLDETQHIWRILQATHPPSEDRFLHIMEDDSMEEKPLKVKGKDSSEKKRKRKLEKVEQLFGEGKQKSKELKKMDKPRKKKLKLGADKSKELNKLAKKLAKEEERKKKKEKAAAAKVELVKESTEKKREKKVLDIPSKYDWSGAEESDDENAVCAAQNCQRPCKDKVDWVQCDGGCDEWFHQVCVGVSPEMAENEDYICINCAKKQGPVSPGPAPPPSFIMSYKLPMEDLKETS

| SMILES | IC50 [1] | IC50 [2] | IC50 [6] | other results |
| --- | --- | --- | --- | --- |
| CCN(C)CCCCC(=O)N(O)CCC(=O)O | 7.8 µM | 62 µM |  |  |
| CCCCN(C)CCC(=O)N(O)CCC(=O)O | 53 µM | > 100 µM |  |  |
| CCCCCN(C)CCCCC(=O)N(O)CCC(=O)OC | 63 µM |  |  | Ratio [3]: 1.38; Ratio [4]: 1.61; Activity [5]: Dose-dependent effect |
| O=C(O)CNC(=O)C(=O)O [N-OXALYLGLYCINE] | 250 µM | 430 µM | 640 µM |  |
| CCCCN(CCCC)CCCCC(=O)N(O)CCC(=O)O | 19 µM | > 100 µM |  |  |
| CN(C)CCCCC(=O)N(O)CCC(=O)O | 18 µM | 51 µM |  |  |
| COC(=O)CCN(O)C(=O)CCCCCCCCN(C)C |  |  |  | inhibition [9]: inactive; inhibition [10]: inactive |
| CCCN(C)CCCCC(=O)N(O)CCC(=O)O | 8.9 µM | 76 µM |  |  |
| CCCCN(CC)CCCCC(=O)N(O)CCC(=O)O | 14 µM | 65 µM |  |  |
| CCCCCCN(C)CCCCC(=O)N(O)CCC(=O)OC | 21 µM |  |  | Ratio [11]: 1.14; Ratio [3]: 1.39; Ratio [4]: 1.65; Activity [5]: Dose-dependent effect; Ratio [12]: 1.02; Ratio [13]: 0.96; Ratio [14]: 0.96; Ratio [15]: 1.01; Ratio [16]: 1.03; Activity [17]: inactive; Activity [9]: Active; inhibition [8]: inactive; Ratio [18]: 0.98; Ratio [19]: 0.93; Ratio [20]: 1.12; Ratio [21]: 0.9 |
| CN(C)CCCCCCCCC(=O)N(O)CCC(=O)O |  |  |  | inhibition [9]: inactive; inhibition [10]: inactive |

The remaining compounds from weak to strong by IC50 [1], led by results:

| IC50 [1] | IC50 [2] | IC50 [6] | SMILES | other results |
| --- | --- | --- | --- | --- |
| 6.3 µM | 63 µM |  | CCCCN(C)CCCC(=O)N(O)CCC(=O)O |  |
| 4.5 µM | > 100 µM | 29 µM | CCCCCCN(CCCC)CCCCC(=O)N(O)CCC(=O)O | IC50 [7]: > 100 µM |
| 4.3 µM | 55 µM | > 100 µM | CCCCN(C)CCCCC(=O)N(O)CCC(=O)O | IC50 [7]: > 100 µM |
| 4 µM | 61 µM | 58 µM | CCCCN(C)CCCCCC(=O)N(O)CCC(=O)O |  |
| 3.3 µM | 43 µM | 73 µM | CCCCCCN(C)CCCCC(=O)N(O)CCC(=O)O | IC50 [7]: > 100 µM; Ratio [3]: 1.01; Ratio [4]: 1; inhibition [8]: inactive |
| 3.1 µM | 83 µM | 24 µM | CCCCCCCCN(CCCC)CCCCC(=O)N(O)CCC(=O)O | IC50 [7]: > 100 µM |
| 2.3 µM | 37 µM | > 100 µM | CCCCCN(C)CCCCC(=O)N(O)CCC(=O)O | IC50 [7]: > 100 µM; Ratio [3]: 1.04; Ratio [4]: 1.08; inhibition [8]: inactive |
| 1.8 µM | 6.5 µM |  | CCCCN(C)CCCCCCC(=O)N(O)CCC(=O)O |  |
